Activity calls are given as the source filed them. The calls are words filed in the database; no cut-off is given here.

Experiment [1] addresses T1, Integrin alpha-5/beta-1 (Homo sapiens, UniProt P05556+P08648). In words: Binding affinity to alpha5beta1 integrin receptor (unknown origin) incubated fro 30 mins by competitive solid-phase binding assay. Format: protein-complex assay. In short, it runs like this:
(§1)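 Competitive solid-phase binding assay using FN for αvβ3 and α5β1, giving IC50. Mean ± SEM, n=3.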

Experiment [2] addresses T2, Integrin alpha-4/beta-1 (Homo sapiens, UniProt P05556+P13612). In words: Agonist activity at alpha4beta1 integrin receptor in human Jurkat E6.1 cells assessed as induction of ERK1/2 phosphorylation incubated for 1 hr by Western blot analysis. Format: cell-based. Summed up:
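Jurkat cells (α4β1) were treated across a concentration range with VCAM-1 as positive control. ERK1/2 phosphorylation was quantified by band densitometry against vehicle. Mean ± SEM, n=5; Newman-Keuls test after ANOVA.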

In experiment [3] the target is T2, Integrin alpha-4/beta-1. Kind of experiment: Binding affinity to alpha4beta1 integrin receptor (unknown origin) incubated for 1 hr by scintillation proximity binding assay. Format: protein-complex assay. Summed up:
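Scintillation proximity binding assay for α4β1, giving IC50. Mean ± SEM, n=3.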
For orientation: SPA uses beads or plates that emit light when radiolabelled molecules are held near them.

The target of experiment [4] is T3, Integrin alpha-V/beta-3 (Homo sapiens, UniProt P05106+P06756). In words: Binding affinity to alphaVbeta3 integrin receptor (unknown origin) incubated fro 30 mins by competitive solid-phase binding assay. Format: protein-complex assay. In short, it runs like this:
as §1

Experiment [5] has as its target T1, Integrin alpha-5/beta-1. In words: Agonist activity at alpha5beta1 integrin receptor in human K562 cells assessed as increase in fibronectin-induced cell adhesion pre-incubated for 30 mins. Format: cell-based. Summed up:
(§2)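 Integrin-mediated adhesion. αvβ3: SK-MEL-24 cells adhering to FN. α5β1: K562 cells adhering to FN. α4β1: Jurkat E6.1 cells adhering to VCAM-1. Values are mean ± SD, n=3.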

Experiment [6] has as its target T2, Integrin alpha-4/beta-1. Kind of experiment: Agonist activity at alpha4beta1 integrin receptor in human Jurkat E6.1 cells assessed as increase in VCAM1-induced cell adhesion pre-incubated for 30 mins. Format: cell-based. In short, it runs like this:
as §2

Experiment [7] concerns the target T3, Integrin alpha-V/beta-3. In words: Agonist activity at alphaVbeta3 integrin receptor in human SK-MEL-24 cells assessed as increase in fibronectin-induced cell adhesion pre-incubated for 30 mins. It counts as cell-based. In short, it runs like this: as §2
The target in experiment [8] is T2, Integrin alpha-4/beta-1. In words: Agonist activity at alpha4beta1 integrin receptor in human Jurkat E6.1 cells assessed as increase in VCAM1-induced cell adhesion at 10 ug/ml pre-incubated for 30 mins in presence of 10 ug/ml neutralizing antibody to alpha4 integrin subunit. Format: cell-based.
The target of experiment [9] is Mitogen-activated protein kinase; ERK1/ERK2 (Homo sapiens) (UniProt P27361+P28482). In words: Activation of ERK1/2 phosphorylation in HEK293 cells at 1 nM to 100 nM incubated for 1 hr by Western blot analysis. It counts as cell-based. Summed up: (§3)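 HEK293 cells were transfected with plasmids coding αv and β3 subunits; untransfected HEK293 served as negative control and FN as positive control. ERK1/2 phosphorylation was quantified by band densitometry against vehicle. Mean ± SEM, n=5; Newman-Keuls test after ANOVA.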

The target in experiment [10] is T3, Integrin alpha-V/beta-3. Kind of experiment: Agonist activity at alphaVbeta3 integrin receptor in human Saos-2 cells assessed as increase in fibronectin-induced cell adhesion at 10 ug/ml added 10 mins after pre-incubation with neutralizing antibody to integrin alphaV-subunit. It counts as cell-based. In short, it runs like this: (§4)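 Neutralizing antibody against the αv subunit was added to SK-MEL-24 or Saos-2 cells 10 min before the compounds (10 μg/mL). Adhesion was then measured.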

For experiment [11], the target named is T3, Integrin alpha-V/beta-3. In words: Agonist activity at alphaVbeta3 integrin receptor (unknown origin) expressed in HEK293 cells assessed as induction of ERK1/2 phosphorylation at 1 nM to 100 nM incubated for 1 hr by Western blot analysis. It counts as cell-based. In short, it runs like this:
as §3
In general terms: Immunoblotting shows a protein as a band on a membrane.

The target of experiment [12] is T2, Integrin alpha-4/beta-1. Kind of experiment: Activity at alpha4beta1 integrin receptor in human Jurkat E6.1 cells assessed as effect on VCAM1-induced cell adhesion pre-incubated for 30 mins. It counts as cell-based. In short, it runs like this: as §2
In experiment [13] the target is T3, Integrin alpha-V/beta-3. Kind of experiment: Agonist activity at alphaVbeta3 integrin receptor in human Saos-2 cells assessed as increase in cell adhesion to wells coated with compound by passive absorption in absence of fibronectin. It counts as cell-based. In short, it runs like this:
(§5)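 Compounds were coated onto wells by passive absorption, with no FN present. Adhesion of SK-MEL-24 or Saos-2 cells was compared with BSA-coated wells. Mean ± SEM from three independent experiments run in quadruplicate; Newman-Keuls test after ANOVA.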

For experiment [14], the target named is T3, Integrin alpha-V/beta-3. Kind of experiment: Agonist activity at alphaVbeta3 integrin receptor in human SK-MEL-24 cells assessed as increase in cell adhesion to wells coated with compound by passive absorption in absence of fibronectin. It counts as cell-based. In short, it runs like this:
as §5

Experiment [15] deals with T1, Integrin alpha-5/beta-1. In words: Antagonist activity at alpha5beta1 integrin receptor in human K562 cells assessed as reduction in fibronectin-induced cell adhesion pre-incubated for 30 mins. It counts as cell-based. Summed up:
as §2

Experiment [16] addresses T3, Integrin alpha-V/beta-3. Kind of experiment: Agonist activity at alphaVbeta3 integrin receptor in human SK-MEL-24 cells assessed as increase in fibronectin-induced cell adhesion at 10 ug/ml added 10 mins after pre-incubation with neutralizing antibody to integrin alphaV-subunit. Format: cell-based. In short, it runs like this:
as §4

Experiment [17] addresses T3, Integrin alpha-V/beta-3. Kind of experiment: Agonist activity at alphaVbeta3 integrin receptor in human Saos-2 cells assessed as increase in fibronectin-induced cell adhesion pre-incubated for 30 mins. It counts as cell-based.
Experiment [18] concerns the target T1, Integrin alpha-5/beta-1. Kind of experiment: Activity at alpha5beta1 integrin receptor in human K562 cells assessed as effect on fibronectin-induced cell adhesion pre-incubated for 30 mins. Format: cell-based. In short, it runs like this: as §2
In experiment [19] the target is T3, Integrin alpha-V/beta-3. In words: Activity at alphaVbeta3 integrin receptor in human SK-MEL-24 cells assessed as effect on fibronectin-induced cell adhesion pre-incubated for 30 mins. It counts as cell-based. Summed up:
as §2

The target of experiment [20] is T1, Integrin alpha-5/beta-1. In words: Antagonist activity at alpha5beta1 integrin receptor in human K562 cells assessed as reduction in fibronection-induced ERK1/2 phosphorylation at 1 nM to 100 nM pre-incubated for 1 hr before fibronectin stimulation for 1 hr by Western blot analysis. It counts as cell-based. In short, it runs like this: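 K562 cells (α5β1) were treated with compound and stimulated with FN. FN-induced ERK1/2 phosphorylation was quantified by band densitometry against vehicle and FN. Mean ± SEM, n=5; Newman-Keuls test after ANOVA.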

One may read the IC50 as the concentration that inhibits the measured activity by half. One may read the EC50 as the concentration needed to bring the measured effect to its halfway point. Take `Cc1ccccc1NC(=O)N1CCC[C@H]1C(=O)O`: the figures for the 50% inhibitory concentration (IC50) at Integrin alpha-5/beta-1 [1], at Integrin alpha-4/beta-1 [3] and at Integrin alpha-V/beta-3 [4] were 136 nM, 18.9 nM and more than 1000 nM, respectively. Further, the Activity entry at Integrin alpha-4/beta-1 [2] was “Dose-dependent effect”. In addition, the concentration giving a half-maximal response (EC50) on Integrin alpha-5/beta-1 [5] worked out at 140 nM; on Integrin alpha-4/beta-1 [6], 10 nM; on Integrin alpha-V/beta-3 [7] it was 2880 nM. Also, the result at Integrin alpha-4/beta-1 [8] was inactive.

Turning to `Cc1ccccc1NC(=O)NCC(=O)O`, the result (in experiment [9]; on Integrin alpha-V/beta-3 [10]; on Integrin alpha-V/beta-3 [16]) was inactive. In addition, the concentration for half-maximal inhibition (IC50) is more than 1000 nM at Integrin alpha-5/beta-1 [1], more than 1000 nM at Integrin alpha-4/beta-1 [3], 3.4 nM on Integrin alpha-V/beta-3 [4] and 3510 nM on Integrin alpha-5/beta-1 [15]. For the same compound, the outcome at Integrin alpha-V/beta-3 [11], on Integrin alpha-V/beta-3 [13] and on Integrin alpha-V/beta-3 [14] was Active. In addition, on Integrin alpha-4/beta-1 [12], the Activity is more than 5 µM. In addition, the concentration for a half-maximal effect (EC50) stood at 84.8 nM at Integrin alpha-V/beta-3 [7] and 299 nM on Integrin alpha-V/beta-3 [17].

In the case of `O=C(O)/C=C1/CC(=O)N1`, the result (in experiment [9]; at Integrin alpha-V/beta-3 [10]; on Integrin alpha-V/beta-3 [16]) was inactive. For the same compound, the concentration for half-maximal inhibition (IC50) on Integrin alpha-5/beta-1 [1] was more than 1000 nM; at Integrin alpha-4/beta-1 [3] it was 294 nM; on Integrin alpha-V/beta-3 [4], 29 nM. The outcome at Integrin alpha-V/beta-3 [11], at Integrin alpha-V/beta-3 [13] and on Integrin alpha-V/beta-3 [14] was Active. Moreover, the half-maximal effective concentration (EC50) on Integrin alpha-4/beta-1 [6] was found to be 255 nM; at Integrin alpha-V/beta-3 [7], 75.6 nM; at Integrin alpha-V/beta-3 [17], 154 nM. Besides, on Integrin alpha-5/beta-1 [18], the Activity was more than 5 µM.

For the compound `Cc1ccccc1NC(=O)N1CCC1=O`, the Activity on Integrin alpha-V/beta-3 [19] and on Integrin alpha-5/beta-1 [18] was more than 5 µM in each case. On Integrin alpha-4/beta-1 [6], the EC50 was determined as 976 nM.

On to `Cc1ccccc1C(=O)N1C(=O)CC1CC(=O)O` (stereo not given), for which the IC50 is 409 nM on Integrin alpha-5/beta-1 [1], more than 1000 nM at Integrin alpha-4/beta-1 [3], more than 1000 nM on Integrin alpha-V/beta-3 [4] and 419 nM at Integrin alpha-5/beta-1 [15]. For the same compound, the Activity at Integrin alpha-V/beta-3 [19] and on Integrin alpha-4/beta-1 [12] was more than 5 µM throughout.

Regarding `O=C(O)CNC(=O)CC1CC(=O)N1` (stereo not given), the Activity at Integrin alpha-V/beta-3 [19] and at Integrin alpha-4/beta-1 [12] was more than 5 µM throughout. For the same compound, the half-maximal inhibitory concentration (IC50) at Integrin alpha-5/beta-1 [15] turned out to be 1110 nM.

For the compound `Cc1ccccc1NC(=O)N1C(=O)C[C@@H]1C(=O)O`, the Activity at Integrin alpha-V/beta-3 [19], on Integrin alpha-4/beta-1 [12] and on Integrin alpha-5/beta-1 [18] was more than 5 µM throughout.

With `NCc1ccc(NC(=O)N2C(=O)C[C@H]2C(=O)O)cc1`, the Activity at Integrin alpha-V/beta-3 [19] and on Integrin alpha-4/beta-1 [12] was more than 5 µM throughout.

Regarding `Cc1ccccc1NC(=O)N1C(=O)CC1CC(=O)O` (stereo not given), the Activity at Integrin alpha-V/beta-3 [19] and at Integrin alpha-5/beta-1 [18] was more than 5 µM throughout.

For the compound `NCc1ccc(NC(=O)N2C(=O)C[C@@H]2C(=O)O)cc1`, the Activity at Integrin alpha-V/beta-3 [19], on Integrin alpha-4/beta-1 [12] and at Integrin alpha-5/beta-1 [18] was more than 5 µM throughout.

On to `Cc1ccccc1NC(=O)NCCC(=O)O`, for which the result (in experiment [9]; at Integrin alpha-V/beta-3 [10]; at Integrin alpha-V/beta-3 [16]) was inactive. Moreover, the figures for the half-maximal inhibitory concentration (IC50) at Integrin alpha-5/beta-1 [1], on Integrin alpha-4/beta-1 [3] and on Integrin alpha-V/beta-3 [4] were more than 1000 nM, more than 1000 nM and 9.5 nM, respectively. For the same compound, the outcome on Integrin alpha-V/beta-3 [11], on Integrin alpha-V/beta-3 [13] and on Integrin alpha-V/beta-3 [14] was Active. Moreover, the Activity on Integrin alpha-4/beta-1 [12] and at Integrin alpha-5/beta-1 [18] was more than 5 µM in each case. Further, the 50% effective concentration (EC50) on Integrin alpha-V/beta-3 [7] is 29.9 nM; at Integrin alpha-V/beta-3 [17], 984 nM.

In the case of `Cc1ccccc1NC(=O)N1C(=O)CC1CC(=O)NCC(=O)O` (stereo not given), the Activity on Integrin alpha-V/beta-3 [19] and on Integrin alpha-4/beta-1 [12] was more than 5 µM each time.

`O=C(O)CC1CC(=O)N1` (stereo not given): on Integrin alpha-4/beta-1 [12], the Activity is more than 5 µM.

As to `Cc1ccccc1NC(=O)N1C(=O)C[C@@H]1C(=O)NCCC(=O)O`, the IC50 was 11.9 nM at Integrin alpha-5/beta-1 [1], more than 1000 nM at Integrin alpha-4/beta-1 [3], more than 1000 nM on Integrin alpha-V/beta-3 [4] and 96.9 nM at Integrin alpha-5/beta-1 [15]. Also, the Activity at Integrin alpha-V/beta-3 [19] and at Integrin alpha-4/beta-1 [12] was more than 5 µM each time.

`Cc1ccccc1C(=O)N1C(=O)C[C@H]1C(=O)O`: the IC50 at Integrin alpha-5/beta-1 [1] is 59.3 nM; on Integrin alpha-4/beta-1 [3], more than 1000 nM; on Integrin alpha-V/beta-3 [4] it was more than 1000 nM; at Integrin alpha-5/beta-1 [15], 41.5 nM. In addition, the Activity at Integrin alpha-V/beta-3 [19] and on Integrin alpha-4/beta-1 [12] was more than 5 µM each time. Moreover, the inhibition result at Integrin alpha-5/beta-1 [20] was “Active”.

(Values after ChEMBL document CHEMBL4321835, “Could Dissecting the Molecular Framework of β-Lactam Integrin Ligands Enhance Selectivity?” (J Med Chem, 2019).)
